ChEMBL document CHEMBL1772968, “Comparing micellar, hemolytic, and antibacterial properties of di- and tricarboxyl dendritic amphiphiles” (Bioorg Med Chem, 2011)
Converted amounts (≈) assume the structure as drawn.

Tests used:
Staphylococcus aureus [1] = assay: Antibacterial activity against Staphylococcus aureus ATCC 6358 by broth microdilution method; format: functional
Procedure, shortened: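 Log-phase cultures diluted and tested by broth microdilution in 0.1-strength brain heart infusion broth at about 10^5 CFU/mL inoculum. Amphiphile stocks were 12,500 µg/mL in 5% w/v aqueous triethanolamine. MIC was taken as MIC99 and run in duplicate.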

Staphylococcus aureus [2] = assay: Antibacterial activity against methicillin-resistant Staphylococcus aureus ATCC 43330 by broth microdilution method; format: functional
Procedure, shortened: (§1)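 MIC (defined as MIC99) determined by broth microdilution in 0.1-strength brain heart infusion broth. Cultures were diluted in growth medium to an inoculum of about 10^5 CFU/mL. Stocks of the amphiphiles were made in aqueous triethanolamine (5% w/v). Vancomycin stock was 500 mg/L in sterile water. Measurements were done in duplicate. Lines 1-6 are recent patient MRSA isolates.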

Staphylococcus aureus [3] = assay: Antibacterial activity against methicillin-resistant Staphylococcus aureus 522870 by broth microdilution method; format: functional; procedure, shortened: as §1
Staphylococcus aureus [4] = assay: Antibacterial activity against methicillin-resistant Staphylococcus aureus 34864 by broth microdilution method; format: functional; procedure, shortened: as §1
Staphylococcus aureus [5] = assay: Antibacterial activity against methicillin-resistant Staphylococcus aureus 36361 by broth microdilution method; format: functional; procedure, shortened: as §1
Staphylococcus aureus [6] = assay: Antibacterial activity against methicillin-resistant Staphylococcus aureus 53016 by broth microdilution method; format: functional; procedure, shortened: as §1
Staphylococcus aureus [7] = assay: Antibacterial activity against methicillin-resistant Staphylococcus aureus 523000 by broth microdilution method; format: functional; procedure, shortened: as §1
Staphylococcus aureus [8] = assay: Antibacterial activity against methicillin-resistant Staphylococcus aureus 34380 by broth microdilution method; format: functional; procedure, shortened: as §1
[9] = Cytotoxicity in sheep RBC assessed as hemolysis after 15 mins by microplate reader; format: cell-based, Ovis aries; details: erythrocyte, 0.25 h
Procedure, shortened: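 Washed defibrinated sheep red cells (1.1 × 10^7 cells/mL) in PBS pH 7.4, or in full-strength BHIB, were mixed 1:1 with compound diluted from 5% triethanolamine stock. Incubation was 15 min at 37 °C, then cells were pelleted at 5000g for 20 min. Supernatant A540 was read against 0.1% Triton X-100 (complete lysis). EC10 was the lowest concentration giving 10% lysis, in duplicate.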

[10] = Critical micelle concentration of the compound in full-strength brain heart infusion broth by dye-covered glass-bead release; details: pH 7.4
Staphylococcus aureus [11] = assay: Antibacterial activity against Staphylococcus aureus by broth microdilution method; format: functional
Staphylococcus aureus [12] = assay: Antibacterial activity against methicillin-resistant Staphylococcus aureus by broth microdilution method; format: functional

`CN[C@H](CC(C)C)C(=O)N[C@H]1C(=O)N[C@@H](CC(N)=O)C(=O)N[C@H]2C(=O)N[C@H]3C(=O)N[C@H](C(=O)N[C@H](C(=O)O)c4cc(O)cc(O)c4-c4cc3ccc4O)[C@H](O)c3ccc(c(Cl)c3)Oc3cc2cc(c3O[C@@H]2O[C@H](CO)[C@@H](O)[C@H](O)[C@H]2O[C@H]2C[C@](C)(N)[C@H](O)[C@H](C)O2)Oc2ccc(cc2Cl)[C@H]1O` [VANCOMYCIN] showed an MIC (Staphylococcus aureus [1]) of 0.25 µg/mL (≈ 0.173 µM), an MIC (Staphylococcus aureus [2]) of 0.25 µg/mL (≈ 0.173 µM) and an MIC (Staphylococcus aureus [3]) of 0.25 µg/mL (≈ 0.173 µM). For the same compound, the MIC (Staphylococcus aureus [4]) was 0.38 µg/mL (≈ 0.262 µM), the MIC (Staphylococcus aureus [5]) was 0.75 µg/mL (≈ 0.518 µM) and the MIC (Staphylococcus aureus [6]) was 0.38 µg/mL (≈ 0.262 µM).
For `CCCCCCCCCCCCCCCCCCCCCOC(=O)NC(C)(CCC(=O)O)CCC(=O)O`, the MIC (Staphylococcus aureus [1]) was 3.4 µg/mL (≈ 6.44 µM), the MIC (Staphylococcus aureus [2]) was 2.2 µg/mL (≈ 4.17 µM) and the MIC (Staphylococcus aureus [7]) was 3.4 µg/mL (≈ 6.44 µM). The MIC (Staphylococcus aureus [4]) was 4.5 µg/mL (≈ 8.53 µM), the MIC (Staphylococcus aureus [5]) was 2.2 µg/mL (≈ 4.17 µM) and the MIC (Staphylococcus aureus [6]) was 3.4 µg/mL (≈ 6.44 µM). For the same compound, the MIC (Staphylococcus aureus [8]) was 4.5 µg/mL (≈ 8.53 µM), the EC10 [9] was 16 µg/mL and the CMC [10] was 9 µg/mL.
`CCCCCCCCCCCCCCCCCCCCCCCNC(=O)NC(CCC(=O)O)(CCC(=O)O)CCC(=O)O` gave an MIC (Staphylococcus aureus [1]) of 54 µg/mL (≈ 88.1 µM), an MIC (Staphylococcus aureus [2]) of 6.8 µg/mL (≈ 11.1 µM) and an MIC (Staphylococcus aureus [7]) of 14 µg/mL (≈ 22.8 µM). The MIC (Staphylococcus aureus [3]) was 14 µg/mL (≈ 22.8 µM), the MIC (Staphylococcus aureus [4]) was 11 µg/mL (≈ 17.9 µM) and the MIC (Staphylococcus aureus [5]) was 43 µg/mL (≈ 70.2 µM). It also gave an MIC (Staphylococcus aureus [6]) of 7 µg/mL (≈ 11.4 µM), an MIC (Staphylococcus aureus [8]) of 11 µg/mL (≈ 17.9 µM) and an EC10 [9] of 31 µg/mL.
With `CCCCCCCCCCCCCCCC(=O)O` [PALMITIC ACID] the MIC (Staphylococcus aureus [11]) was over 250 µg/mL and the MIC (Staphylococcus aureus [12]) was 250 µg/mL (≈ 975 µM).
`CCCCCCCCCCCCCCCCCCCOC(=O)NC(C)(CCC(=O)O)CCC(=O)O` showed an MIC (Staphylococcus aureus [1]) of 2.2 µg/mL (≈ 4.4 µM), an MIC (Staphylococcus aureus [2]) of 2.2 µg/mL (≈ 4.4 µM) and an MIC (Staphylococcus aureus [7]) of 1.7 µg/mL (≈ 3.4 µM). It also gave an MIC (Staphylococcus aureus [4]) of 2.2 µg/mL (≈ 4.4 µM), an MIC (Staphylococcus aureus [5]) of 2.2 µg/mL (≈ 4.4 µM) and an MIC (Staphylococcus aureus [6]) of 2.2 µg/mL (≈ 4.4 µM). The MIC (Staphylococcus aureus [8]) was 2.2 µg/mL (≈ 4.4 µM), the EC10 [9] was 16 µg/mL and the CMC [10] was 9 µg/mL.
`CCCCCCCCCC(=O)O` [DECANOIC ACID] showed an MIC (Staphylococcus aureus [11]) of 250 µg/mL (≈ 1450 µM) and an MIC (Staphylococcus aureus [12]) of over 250 µg/mL.
`CCCCCCCCCCCC(=O)O` [DODECANOATE] showed an MIC (Staphylococcus aureus [11]) of 250 µg/mL (≈ 1250 µM) and an MIC (Staphylococcus aureus [12]) of over 250 µg/mL.
Work on `CCCCCCCCCCCCCCCCCCCCC(=O)NC(C)(CCC(=O)O)CCC(=O)O` yielded an MIC (Staphylococcus aureus [1]) of 2.2 µg/mL (≈ 4.42 µM), an MIC (Staphylococcus aureus [2]) of 2.2 µg/mL (≈ 4.42 µM) and an MIC (Staphylococcus aureus [7]) of 3.6 µg/mL (≈ 7.23 µM). The MIC (Staphylococcus aureus [3]) was 5.3 µg/mL (≈ 10.6 µM), the MIC (Staphylococcus aureus [4]) was 3.6 µg/mL (≈ 7.23 µM) and the MIC (Staphylococcus aureus [5]) was 3.6 µg/mL (≈ 7.23 µM). The MIC (Staphylococcus aureus [6]) was 3.6 µg/mL (≈ 7.23 µM), the MIC (Staphylococcus aureus [8]) was 3.6 µg/mL (≈ 7.23 µM) and the EC10 [9] was 7.8 µg/mL. It also gave a CMC [10] of 9 µg/mL.
Compound `CCCCCCCCCCCCCCCCCCCCCOC(=O)NC(CCC(=O)O)(CCC(=O)O)CCC(=O)O` has an MIC (Staphylococcus aureus [1]) of 27 µg/mL (≈ 46.1 µM), an MIC (Staphylococcus aureus [2]) of 4.5 µg/mL (≈ 7.68 µM) and an MIC (Staphylococcus aureus [7]) of 7 µg/mL (≈ 11.9 µM). It also gave an MIC (Staphylococcus aureus [3]) of 7 µg/mL (≈ 11.9 µM), an MIC (Staphylococcus aureus [4]) of 7 µg/mL (≈ 11.9 µM) and an MIC (Staphylococcus aureus [5]) of 14 µg/mL (≈ 23.9 µM). For the same compound, the MIC (Staphylococcus aureus [6]) was 7 µg/mL (≈ 11.9 µM), the MIC (Staphylococcus aureus [8]) was 5.3 µg/mL (≈ 9.05 µM) and the EC10 [9] was 31 µg/mL. For the same compound, the CMC [10] was 18 µg/mL.
`CCCCCCCCCCCCCCCCCCCCC(=O)NC(CCC(=O)O)(CCC(=O)O)CCC(=O)O` showed an MIC (Staphylococcus aureus [1]) of 54 µg/mL (≈ 97.2 µM), an MIC (Staphylococcus aureus [2]) of 45 µg/mL (≈ 81 µM) and an MIC (Staphylococcus aureus [7]) of 28 µg/mL (≈ 50.4 µM). The MIC (Staphylococcus aureus [3]) was 57 µg/mL (≈ 103 µM), the MIC (Staphylococcus aureus [4]) was 23 µg/mL (≈ 41.4 µM) and the MIC (Staphylococcus aureus [5]) was 57 µg/mL (≈ 103 µM). For the same compound, the MIC (Staphylococcus aureus [6]) was 28 µg/mL (≈ 50.4 µM), the MIC (Staphylococcus aureus [8]) was 28 µg/mL (≈ 50.4 µM) and the EC10 [9] was 31 µg/mL. The CMC [10] was 18 µg/mL.
With `CCCCCCCCCCCCCCCCCC(=O)O` [STEARIC ACID] the MIC (Staphylococcus aureus [11]) was over 250 µg/mL.
`CCCCCCCCCCCCCCCCCCCCCCC(=O)NC(CCC(=O)O)(CCC(=O)O)CCC(=O)O` showed an MIC (Staphylococcus aureus [1]) of 54 µg/mL (≈ 92.5 µM), an MIC (Staphylococcus aureus [2]) of 4.5 µg/mL (≈ 7.71 µM) and an MIC (Staphylococcus aureus [7]) of 14 µg/mL (≈ 24 µM). For the same compound, the MIC (Staphylococcus aureus [3]) was 14 µg/mL (≈ 24 µM), the MIC (Staphylococcus aureus [4]) was 7 µg/mL (≈ 12 µM) and the MIC (Staphylococcus aureus [5]) was 14 µg/mL (≈ 24 µM). It also gave an MIC (Staphylococcus aureus [6]) of 7 µg/mL (≈ 12 µM), an MIC (Staphylococcus aureus [8]) of 7 µg/mL (≈ 12 µM) and an EC10 [9] of 31 µg/mL. It also gave a CMC [10] of 18 µg/mL.
In the case of `CCCCCCCCCCCCCCCCCCCCCCC(=O)NC(C)(CCC(=O)O)CCC(=O)O`, the MIC (Staphylococcus aureus [1]) is reported as 2.2 µg/mL (≈ 4.18 µM), the MIC (Staphylococcus aureus [2]) is reported as 1.7 µg/mL (≈ 3.23 µM) and the MIC (Staphylococcus aureus [7]) is reported as 3.6 µg/mL (≈ 6.85 µM). It also gave an MIC (Staphylococcus aureus [3]) of 3.6 µg/mL (≈ 6.85 µM), an MIC (Staphylococcus aureus [4]) of 3.6 µg/mL (≈ 6.85 µM) and an MIC (Staphylococcus aureus [5]) of 3.6 µg/mL (≈ 6.85 µM). The MIC (Staphylococcus aureus [6]) was 3.6 µg/mL (≈ 6.85 µM), the MIC (Staphylococcus aureus [8]) was 3.6 µg/mL (≈ 6.85 µM) and the EC10 [9] was 7.8 µg/mL. The CMC [10] was 9 µg/mL.
`CCCCCCCCCCCCCCCCCCCCCCCOC(=O)NC(CCC(=O)O)(CCC(=O)O)CCC(=O)O` gave an MIC (Staphylococcus aureus [1]) of 23 µg/mL (≈ 37.5 µM), an MIC (Staphylococcus aureus [2]) of 4.5 µg/mL (≈ 7.33 µM) and an MIC (Staphylococcus aureus [7]) of 7 µg/mL (≈ 11.4 µM). For the same compound, the MIC (Staphylococcus aureus [3]) was 11 µg/mL (≈ 17.9 µM), the MIC (Staphylococcus aureus [4]) was 3.6 µg/mL (≈ 5.86 µM) and the MIC (Staphylococcus aureus [5]) was 14 µg/mL (≈ 22.8 µM). It also gave an MIC (Staphylococcus aureus [6]) of 3.6 µg/mL (≈ 5.86 µM), an MIC (Staphylococcus aureus [8]) of 5.3 µg/mL (≈ 8.63 µM) and an EC10 [9] of 63 µg/mL. The CMC [10] was 18 µg/mL.
Work on `CCCCCCCCCCCCCC(=O)O` [MYRISTIC ACID] yielded an MIC (Staphylococcus aureus [11]) of 250 µg/mL (≈ 1090 µM) and an MIC (Staphylococcus aureus [12]) of 250 µg/mL (≈ 1090 µM).
Work on `CCCCCCCCCCCCCCCCCCCCCNC(=O)NC(CCC(=O)O)(CCC(=O)O)CCC(=O)O` yielded an MIC (Staphylococcus aureus [1]) of 54 µg/mL (≈ 92.3 µM), an MIC (Staphylococcus aureus [2]) of 4.5 µg/mL (≈ 7.69 µM) and an MIC (Staphylococcus aureus [7]) of 7 µg/mL (≈ 12 µM). The MIC (Staphylococcus aureus [3]) was 14 µg/mL (≈ 23.9 µM), the MIC (Staphylococcus aureus [4]) was 11 µg/mL (≈ 18.8 µM) and the MIC (Staphylococcus aureus [5]) was 28 µg/mL (≈ 47.9 µM). The MIC (Staphylococcus aureus [6]) was 11 µg/mL (≈ 18.8 µM), the MIC (Staphylococcus aureus [8]) was 7 µg/mL (≈ 12 µM) and the EC10 [9] was 31 µg/mL. For the same compound, the CMC [10] was 9 µg/mL.
